In brackets after ≈: the same amount, converted by molar mass. Activity calls are given as the source filed them. The rule behind the calls is not given here.
Tests used:
[1] = Partition coefficient, log P at pH 7.4 by saturation shake flask method; assay type: physicochemical; conditions: octanol/water
Outline: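 log P measured by saturation shake-flask in n-octanol/phosphate buffer, pH 7.4. Concentrations in each layer quantified by C18 reverse-phase HPLC-UV against known standards. Means of three experiments ± SD.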

[2] = Solubility in 0.02 M hydrochloric acid buffer at pH 1.3; assay type: physicochemical
Outline: (§1)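 Solubility in water and in buffers at pH 1.3, 5.0 and 7.4, determined by HPLC-UV peak areas correlated with known concentrations. Means of three experiments ± SD.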

[3] = Solubility in water; assay type: physicochemical; outline: as §1
[4] = Solubility in 0.02 M phosphate buffer at pH 7.4; assay type: physicochemical; outline: as §1
[5] = Solubility in 0.02 M sodium acetate buffer at pH 5.0; assay type: physicochemical; outline: as §1
[6] = Chemical stability assessed as half life of hydrolysis in 0.02 M hydrochloric acid buffer at pH 1.3; assay type: physicochemical
Outline: (§2)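 Chemical hydrolysis at 37 °C at pH 1.3, 5.0 and 7.4. Codrug concentration followed over time; Kobs and t1/2 taken by regression from slopes of semilogarithmic concentration–time plots. Means of three experiments ± SD.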

[7] = Chemical stability assessed as half life of hydrolysis in 0.02 M sodium acetate buffer at pH 5.0; assay type: physicochemical; outline: as §2
[8] = Chemical stability assessed as half life of hydrolysis in 0.02 M phosphate buffer at pH 7.4; assay type: physicochemical; outline: as §2
Homo sapiens = species: Homo sapiens; experiment: Stability in human plasma assessed as half life of hydrolysis
Rattus norvegicus [9] = experiment: Prolongation of plasma […] levels in Wistar rat at 184.79 mg/kg, po after 2 hrs; assay type: functional
Outline: (§3)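 Plasma L-dopa concentration–time profile in rats after oral administration, with sampling up to 8 h. Mean ± SE; each experiment in triplicate.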

Rattus norvegicus [10] = experiment: Induction of sustained release of […] levels in Wistar rat striatum at 184.79 mg/kg, po after 12 hrs; assay type: functional
Outline: (§4)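 Oral dosing to rats at doses equimolar to L-dopa. Striatal L-dopa and dopamine measured over time by HPLC with electrochemical detection. Mean ± SE; each experiment in triplicate.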

Rattus norvegicus [11] = experiment: Induction of sustained release of dopamine levels in Wistar rat striatum at 184.79 mg/kg, po after 12 hrs; assay type: functional; outline: as §4
Rattus norvegicus [12] = experiment: Antioxidant activity assessed as increase in glutathione peroxidase activity in Wistar rat plasma at 184.79 mg/kg, po after 1.5 hrs; assay type: functional
Outline: (§5)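 Rats dosed by oral gavage; plasma SOD and GPx activities measured 1.5 h after administration, expressed as units/(g Hb). Mean ± SE of five experiments; P < 0.05 vs L-dopa-treated group.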

Rattus norvegicus [13] = experiment: Antioxidant activity assessed as decrease in SOD activity in Wistar rat plasma at 184.79 mg/kg, po after 1.5 hrs; assay type: functional; outline: as §5
[14] = Stability in rat plasma assessed as half life of hydrolysis; assay type: ADME, cell-free
Outline: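 Enzymatic hydrolysis at 37 °C in 80% human or rat plasma containing 20% 0.02 M phosphate buffer, pH 7.4, monitoring release of L-dopa. Fitted to first-order kinetics to give Kobs and t1/2. Means of three experiments ± SD.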

Rattus norvegicus [15] = experiment: Anxiolytic effect in Wistar rat assessed as […] in entries and time spent in open field center at 184.79 mg/kg, po after 1.5 hrs; assay type: functional, organism-based; design: dose 184.79 mg/kg
[16] = Plasma concentration in Wistar rat at 65.46 mg/kg, po after 2 hrs; assay type: ADME, organism-based; design: dose 65.46 mg/kg, route oral; outline: as §3
[17] = Pro-oxidant effect on Fe(2+)/H2O2-induced deoxyribose degradation relative to control; assay type: functional
Outline: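 Deoxyribose degradation induced by Fe(II)/H2O2 in a medium of deoxyribose, phosphate buffer, EDTA and H2O2 with no enzymatic activity. Compounds tested from 1 to 50 µM.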

`COC(=O)[C@H](CCC(=O)N[C@@H](CS)C(=O)NCC(=O)N[C@@H](Cc1ccc(O)c(O)c1)C(=O)OC)NC(C)=O` [listing 1 of 2 here] gave a logD [1] of 0.89, a solubility [2] of 35100 µg/mL (≈ 63.1 mM) and a solubility [3] of 27000 µg/mL (≈ 48.6 mM). For the same compound, the solubility [4] was 25600 µg/mL (≈ 46.1 mM), the solubility [5] was 25500 µg/mL (≈ 45.8 mM) and the half-life [6] was 20.1 h. The half-life [7] was 40.8 h, the half-life [8] was 7.22 h and the half-life (Homo sapiens) was 0.0533 h.
For `COC(=O)[C@H](CCC(=O)N[C@@H](CS)C(=O)NCC(=O)N[C@@H](Cc1ccc(O)c(O)c1)C(=O)OC)NC(C)=O` [listing 2 of 2 here], the Activity (Rattus norvegicus [9]) was 105 µg/mL, the Activity (Rattus norvegicus [10]) was 40 pmol/mg and the Activity (Rattus norvegicus [11]) was 40 pmol/kg. For the same compound, the Activity (Rattus norvegicus [12]) was 847.78 U/g.Hb and the Activity (Rattus norvegicus [13]) was 174.86 U/g.Hb.
With `COC(=O)CNC(=O)[C@H](CS)NC(=O)CC[C@H](NC(=O)[C@@H](Cc1ccc(O)c(O)c1)NC(C)=O)C(=O)OC` the logD [1] was 0.94, the solubility [2] was 2740 µg/mL (≈ 4.92 mM) and the solubility [3] was 7890 µg/mL (≈ 14.2 mM). It also gave a solubility [4] of 3990 µg/mL (≈ 7.17 mM), a solubility [5] of 3840 µg/mL (≈ 6.9 mM) and a half-life [6] of 31 h. For the same compound, the half-life [7] was 69.3 h, the half-life [8] was 15.1 h and the half-life [14] was 1.9 min. The Activity (Rattus norvegicus [9]) was 85 µg/mL, the Activity (Rattus norvegicus [10]) was 40 pmol/mg and the Activity (Rattus norvegicus [11]) was 40 pmol/kg. For the same compound, the Activity (Rattus norvegicus [12]) was 821 U/g.Hb, the Activity (Rattus norvegicus [13]) was 200.59 U/g and the Activity (Rattus norvegicus [15]) was “Active”. It also gave a half-life (Homo sapiens) of 0.0783 h.
`N[C@@H](Cc1ccc(O)c(O)c1)C(=O)O` [LEVODOPA] showed a concentration at 2 h [16] of 83 µg/mL, an Activity (Rattus norvegicus [12]) of 795.6 U/g and an Activity (Rattus norvegicus [13]) of 203.4 U/g.Hb. The Activity [17] was “Dose-dependent effect”.
With `COC(=O)[C@H](CCC(=O)N[C@@H](CS)C(=O)NCC(=O)N[C@H](Cc1ccc(O)c(O)c1)C(=O)OC)NC(C)=O` the Activity (Rattus norvegicus [15]) was “Active”.
With `N[C@@H](CCC(=O)N[C@@H](CS)C(=O)NCC(=O)N[C@H](Cc1ccc(O)c(O)c1)C(=O)O)C(=O)O` the Activity [17] was “inactive”.
`N[C@@H](CCC(=O)N[C@@H](CS)C(=O)NCC(=O)N[C@@H](Cc1ccc(O)c(O)c1)C(=O)O)C(=O)O` gave a logD [1] of 0.75, a solubility [2] of 2150 µg/mL (≈ 4.42 mM) and a solubility [3] of 1800 µg/mL (≈ 3.7 mM). For the same compound, the solubility [4] was 1930 µg/mL (≈ 3.97 mM), the solubility [5] was 1670 µg/mL (≈ 3.43 mM) and the half-life [6] was 28.1 h. The half-life [7] was 57.3 h, the half-life [8] was 12.2 h and the half-life [14] was 2.7 min. For the same compound, the half-life (Homo sapiens) was 0.252 h.
In the case of `N[C@H](Cc1ccc(O)c(O)c1)C(=O)N[C@@H](CCC(=O)N[C@@H](CS)C(=O)NCC(=O)O)C(=O)O`, the logD [1] is reported as 0.8, the solubility [2] is reported as 550 µg/mL (≈ 1.13 mM) and the solubility [3] is reported as 320 µg/mL (≈ 0.658 mM). It also gave a solubility [4] of 460 µg/mL (≈ 0.946 mM), a solubility [5] of 690 µg/mL (≈ 1.42 mM) and a half-life [6] of 40.4 h. For the same compound, the half-life [7] was 80.1 h, the half-life [8] was 23.2 h and the half-life [14] was 4.1 min. The half-life (Homo sapiens) was 0.222 h.

— ChEMBL document CHEMBL1139876, “Synthesis and study of L-dopa-glutathione codrugs as new anti-Parkinson agents with free radical scavenging properties” (J Med Chem, 2007)
